Legend:
L1210 [1] = assay: Antitumor activity against lymphoid leukemia L1210 in mice for 1 day schedule; type: functional, Mus musculus
Outline: (§1)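 Mice bearing L1210 leukemia; the read-out is the percent increase in life span, reported at the highest nontoxic dose tested. Toxic doses are flagged separately.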

KB = assay: Inhibition of colony formation of KB human epidermoid carcinoma cells.; type: functional; settings: read-out: ED50 (the source's name)
L1210 [2] = assay: Fraction of the cell population of cultured lymphoid leukemia L1210 cells in mitosis after 12 hr at the concentration of 0.03 uM; type: functional, Mus musculus
L1210 [3] = assay: Fraction of the cell population of cultured lymphoid leukemia L1210 cells in mitosis after 24 hr at the concentration of 0.3 uM; type: functional, Mus musculus
P388 [4] = assay: antitumor activity against lymphocyte leukemia P388 in mice as percentage of increase in life span for 1-9 days schedule. (values in the parenthesen indicates dose); type: functional, Mus musculus
Outline: (§2)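 Mice bearing lymphocytic leukemia P388 were treated. The value is the percent increase in life span at the highest nontoxic dose tested.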

P388 [5] = assay: antitumor activity against lymphocyte leukemia P388 in mice as percentage of increase in life span for 1 day schedule; type: functional, Mus musculus; outline: as §2
L1210 [6] = assay: inhibition of proliferation of cultured lymphoid leukemia L1210 cells during 48 hr.; type: functional; settings: Mus musculus, L1210, 48 h, read-out: ID50
Outline: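 Cultured L1210 cells were exposed to agent for 48 h. The value is the concentration that holds proliferation to 50% of untreated control.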

L1210 [7] = assay: Antitumor activity against lymphoid leukemia L1210 in mice for 1-9 days schedule; type: functional, Mus musculus; outline: as §1
P388 [8] = assay: antitumor activity against lymphocyte leukemia P388 in mice as percentage of increase in life span for 1-5 days schedule (values in the parenthesen indicates dose); type: functional, Mus musculus; outline: as §2
P388 [9] = assay: antitumor activity against lymphocyte leukemia P388 in mice as percentage of increase in life span for 30th day survivor, 1-5 days schedule.; type: functional, Mus musculus
L1210 [10] = assay: Fraction of the cell population of cultured lymphoid leukemia L1210 cells in mitosis after 12 hr; type: functional, Mus musculus
L1210 [11] = assay: Fraction of the cell population of cultured lymphoid leukemia L1210 cells in mitosis after 12 hr; at the concentration of 0.01 uM; type: functional, Mus musculus
L1210 [12] = assay: Fraction of the cell population of cultured lymphoid leukemia L1210 cells in mitosis after 12 hr; at the concentration of 0.3 uM; type: functional, Mus musculus
L1210 [13] = assay: Fraction of the cell population of cultured lymphoid leukemia L1210 cells in mitosis after 24 hr; at the concentration of 0.3 uM; type: functional, Mus musculus
L1210 [14] = assay: Fraction of the cell population of cultured lymphoid leukemia L1210 cells in mitosis after 12 hr; at the concentration of 0.03 uM; type: functional, Mus musculus
L1210 [15] = assay: Fraction of the cell population of cultured lymphoid leukemia L1210 cells in mitosis after 24 hr; type: functional, Mus musculus
HEp-2 (Homo sapiens) = assay: Inhibition of colony formation of human epidermoid carcinoma no. 2 (HEp-2) cells.; settings: read-out: ED50 (the source's name)
L1210 [16] = assay: Fraction of the cell population of cultured lymphoid leukemia L1210 cells in mitosis after 12 hr; at the concentration of 0.1 uM; type: functional, Mus musculus
P388 [17] = assay: antitumor activity against lymphocyte leukemia P388 in mice as percentage of increase in life span for 1-9 days schedule; type: functional, Mus musculus; outline: as §2

Row | EC50 (KB) | SMILES | ILS (L1210 [1]) | ILS (P388 [5]) | IC50 (L1210 [6]) | further results
1 | 240000 nM | CCOC(=O)Nc1cc(N)c2nc(CN(C)c3ccc(C(=O)OC)cc3)cnc2n1 | 0% |  |  | ILS (L1210 [7]): 0%
2 | 17000 nM | CCOC(=O)c1ccc(NCc2cnc3nc(N)nc(N)c3n2)cc1 | 0% |  |  | ILS (L1210 [7]): 0%
3 | > 100000 nM | CCOC(=O)Nc1cc2ncc(C(=O)N(C)c3ccccc3)nc2c(N)n1 | 0% |  |  | 
4 | 19000 nM | COC(=O)c1ccc(N(C)Cc2cnc3nc(N)nc(N)c3n2)cc1 | 3% |  |  | ILS (L1210 [7]): 2%
5 | 24000 nM | CCOC(=O)Nc1cc(N)c2c(n1)NCC(CN(C)c1ccc(C(=O)OC)cc1)=N2 | 0% |  |  | ILS (L1210 [7]): 0%
6 | 670 nM | CCOC(=O)Nc1cc2ncc(CN(C)c3ccccc3)nc2c(N)n1 |  |  |  | 
7 | 600 nM | CCOC(=O)Nc1cc2c(c(N)n1)NC(CN(C)c1ccccc1)CN2 (centres undefined) | 10% |  |  | 
8 | > 100000 nM | CN(Cc1cnc2cc(N)nc(N)c2n1)c1ccccc1 | 0% |  |  | ILS (L1210 [7]): 0%

The remaining lines, values behind:

Row | SMILES | EC50 (KB) | ILS (L1210 [1]) | ILS (P388 [5]) | IC50 (L1210 [6]) | further results
9 | CCOC(=O)Nc1cc2c(c(O)n1)N=C(CN(C)c1ccc(C(=O)OC)cc1)CN2 | 8000 nM | 2% |  |  | 
10 | CCOC(=O)Nc1cc2c(c(N)n1)N=C(c1ccccc1)CN2 |  |  | 55% | 4.7 nM | Mitotic index (L1210 [2]): 0.65; Mitotic index (L1210 [3]): 0.54; ILS (mg/kg) (P388 [4]): 51%
11 | CCOC(=O)Nc1cc2ncc(-c3ccc(C(F)(F)F)cc3)nc2c(N)n1 |  |  |  | > 300 nM | 
12 | CCOC(=O)Nc1cc2c(c(N)n1)N=C(c1ccccc1)C(C)N2 (centres undefined) |  |  | 54% | 0.51 nM | ILS (mg/kg) (P388 [8]): 75%
13 | CCOC(=O)Nc1cc2c(c(N)n1)N=C(c1ccc3ccccc3c1)CN2 |  |  |  | 6 nM | ILS (P388 [9]): 66%; Mitotic index (L1210 [10]): 0.6; ILS (mg/kg) (P388 [8]): 53%
14 | CCOC(=O)Nc1cc2c(c(N)n1)N=C(c1ccc(-c3ccccc3)cc1)CN2 |  |  | 36% | 6.1 nM | Mitotic index (L1210 [11]): 0.65; Mitotic index (L1210 [12]): 0.42
15 | COC(=O)c1ccc(N(C)CC2=Nc3c(N)nc(N)nc3NC2)cc1 | 21000 nM |  |  |  | 
16 | CCOC(=O)Nc1ccc(/N=C(/C=C(/O)OCC)c2ccccc2)c(N)n1 |  |  |  | > 300 nM | Mitotic index (L1210 [13]): 0.03
17 | CCOC(=O)Nc1cc2c(c(N)n1)N=C(c1ccccc1)CN2C |  |  | 12% | 160 nM | Mitotic index (L1210 [12]): 0.68
18 | CCOC(=O)Nc1cc2c(c(N)n1)N=C(CCc1ccccc1)CN2 |  |  | 29% | 13 nM | Mitotic index (L1210 [13]): 0.33
19 | CN(CC1=Nc2c(cc(N)nc2S)NC1)c1ccc(C(=O)O)cc1 | 29000 nM |  |  |  | 
20 | CCOC(=O)Nc1cc(N(C)CC(O)c2ccccc2)c(N)c(N)n1 (centres undefined) |  |  | 0% | > 300 nM | 
21 | CCOC(=O)Nc1cc2c(c(N)n1)N=C(CN(C)c1ccccc1)CN2 |  |  | 114% | 8.4 nM | Mitotic index (L1210 [14]): 0.77; Mitotic index (L1210 [15]): 0.8
22 | COC(=O)c1ccc(N(C)CC2=Nc3c(cc(N)nc3Cl)NC2)cc1 | > 100000 nM |  |  |  | 
23 | CCOC(=O)Nc1cc2ncc(-c3ccccc3)nc2c(N)n1 |  |  | 0% | > 300 nM | Mitotic index (L1210 [13]): 0.02
24 | CCOC(=O)Nc1cc2c(c(NC(=O)OCC)n1)N=C(CN(C)c1ccccc1)CN2 |  | 46% |  |  | ILS (L1210 [7]): 14%; EC50 (HEp-2 (Homo sapiens)): 1200 nM
25 | CCOC(=O)Nc1cc2ncc(CN(C)c3ccc(C(=O)OC)cc3)nc2c(N)n1 |  |  |  |  | EC50 (HEp-2 (Homo sapiens)): 19000 nM
26 | CN(CC1=Nc2c(cc(N)nc2N)NC1)c1ccccc1 |  |  |  | 5.8 nM | Mitotic index (L1210 [16]): 0.44; ILS (P388 [17]): 30%; Mitotic index (L1210 [12]): 0.61
27 | CCOC(=O)Nc1cc2c(c(NC(=O)OCC)n1)N=C(C)CN2 | 91000 nM | 0% |  |  | 
28 | CCOC(=O)Nc1cc2ncc(CNc3ccc(C(=O)OCC)cc3)nc2c(N)n1 |  |  |  |  | EC50 (HEp-2 (Homo sapiens)): 42000 nM
29 | CCOC(=O)Nc1cc2c(c(N)n1)N=C(c1ccc(C(F)(F)F)cc1)CN2 |  |  | 0% | 150 nM | ILS (mg/kg) (P388 [4]): 17%; Mitotic index (L1210 [13]): 0.01
30 | CCOC(=O)c1ccc(NCC2=Nc3c(N)nc(N)nc3NC2)cc1 | 10000 nM | 8% |  |  | ILS (L1210 [7]): 0%
31 | CCOC(=O)Nc1ccc(/N=C/c2ccccc2)cn1 |  |  | 0% | > 300 nM | 
